Screening data (PubChem)
PGC1a acetyl inh – inhibitors of PGC1a acetylation signal, primary screen, cell-based, U2OS, AlphaScreen, inhibitor mode; AID 651687, 2012; AlphaScreen anti-acetyl-lysine; with virally co-expressed GCN5 acetyltransferase; inhibition, % at 15.6 µM; 350,000 tested, 0.17% active;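 active means every replicate shows inhibition of at least 40%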;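 further: 0% = neutral control wells and 100% = positive control wells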
ERAP1 HTS inh – human ERAP1 aminopeptidase inhibitors, primary screen, biochemical, single point, plate reader; Endoplasmic reticulum aminopeptidase 1 (Homo sapiens), Q9NZ08; recombinant ERAP1, Leu-AMC fluorescence, 60 min; inhibition, % at 10.7 µM; 340,000 tested, 0.15% active; AID 652197, 2013;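 active means mean replicate inhibition of at least 30%, or all replicates individually reaching that 30% level; inactive means mean below 30% and not every replicate reaching it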;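 further: 0% = neutral control wells and 100% = L-leucinethiol positive control wells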
FGF22 binding – binders of human FGF22 protein, primary screen, FGF22 synaptogenesis inhibitor project, biophysical, thermal shift, single point. activity (Tm shift, normalised), % at 9.99 µM. recombinant FGF22 thermal shift, SYPRO orange fluorescence; percent of sucrose octasulfate shift, DMSO zero. AID 651658, 2012. Fibroblast growth factor 22 (Homo sapiens), Q9HCT0. 340,000 tested, 1.5% active;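 active means mean Tm shift, scaled 0 neutral to 100 positive control, at about 1.3% or above, every replicate too, limit read from the data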
Target sequence (Q9HCT0 whole entry, looked up): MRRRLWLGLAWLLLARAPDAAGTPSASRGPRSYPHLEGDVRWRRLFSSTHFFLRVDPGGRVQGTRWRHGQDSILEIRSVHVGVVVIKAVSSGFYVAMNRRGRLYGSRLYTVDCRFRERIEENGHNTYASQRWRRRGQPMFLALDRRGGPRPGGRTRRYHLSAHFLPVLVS
Cneo AK release – Cryptococcus neoformans cell lysis inducers, primary screen, AK release luminescence, single concentration | C. neoformans lysis, adenylate kinase release luminescence, 4 h; normalised: neutral wells 0, clomiphene wells 100 | lysis activity, % at 15 µM | 360,000 tested, 0.2% active;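 active means mean lysis activity across replicates of at least 80%, whatever share of replicates individually reach that level; inactive means mean lysis activity below 80%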
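Test system: log-phase Cryptococcus neoformans yeast cells; Quantity: yeast cell density of 5 × 10^6 cells/mL; Buffer or medium: YPD; Doses: single compound concentration per well; Timing: 4 h at 37 °C static, read 1 h later; Measured by: AK luminescence; Read-out basis: lysis from increased AK signal; Control set: Clomiphene as positive control.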
Env fusion inh – inhibitors of HIV-1 Env-driven cell-cell fusion, primary screen, HeLa-JRFL effector, CEM21 target cells, luciferase. inhibition, % at 12.3 µM. 360,000 tested, 1.1% active. AID 651610, 2012;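 active means mean replicate inhibition score of at least 50 and every replicate individually at or above 50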;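 further: 0% = plate neutral controls and 100% = maraviroc near 300 nM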
Ecoli rRNA inh – reduced GFP signal of wild-type E. coli, primary screen, bacterial rRNA inhibitor project, GFP/RFP fluorescence, OD600, single point; AID 720706, 2013; E. coli WT GFP vs humanized-ribosome RFP mutants, 24 h; hits give low values; DMSO median 0, no signal -100; GFP signal change (wild-type ribosome), % (test concentration not listed); 350,000 tested, 1.6% active;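 active means significant combined selectivity score with lowered wild-type GFP, culture density cut under 30%, mutant RFP and density less affected; inactive means any of these conditions unmet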
The depositor's hits bear a star; i = inactive; . = no result shown; [ ] = another dose, or the depositor's remark. Compounds with a hit are over-represented: about 3.5% of the library has one in this group of screens.

SMILES | PGC1a acetyl inh | ERAP1 HTS inh | FGF22 binding | Cneo AK release | Env fusion inh | Ecoli rRNA inh
CN(C)CC1CCC/C(=C\c2ccc(OC(=O)c3ccc(Cl)cc3)cc2)C1=O (stereo unspecified) | . | 0 | 1 | . | 60* | 1
COc1ccc(-c2cc(C(=O)Nc3ccc(S(=O)(=O)Nc4onc(C)c4C)cc3)c3ccccc3n2)cc1 | 3 | -5 | 0 | -23 | -15 | -18*
O=C(NCc1ccc(F)cc1)C(Cc1ccccc1)NS(=O)(=O)c1cccs1 (stereo unspecified) | . | 0 | 0 | 18 | 10 | -4
C[C@@H]1CCCCO[C@H](CN(C)C(=O)Nc2ccc(F)cc2)[C@H](C)CN([C@@H](C)CO)C(=O)c2cc(N(C)C)ccc2O1 | 3 | 0 | -1 | -5 | 32[16.7 µM] | -3
COC(=O)c1ccc(/C=N/NC(=O)C(=O)NCc2ccccc2)cc1 | . | -2 | 43* | . | 5 | 8
COc1cccc(CNC(=S)Nc2cccc(Cl)c2C)c1 | . | -4 | 0 | 8 | -378 | -17
CCOc1ccc(S(=O)(=O)N(C)c2ccc(OCC(=O)Nc3ccc4[nH]c(=O)[nH]c4c3)cc2)cc1 | . | 0 | . | -1 | . | -32*
CCN(CC)CCC#CC(O)(c1ccccc1)C1CCCCC1 (stereo unspecified) | 7 | -1 | 0 | . | -1 | -11
Cc1ccc(C(=O)Nc2scc(-c3ccccc3)c2C(=O)O)o1 | . | 0 | 0 | . | -26 | -34*
CC(C(=O)N(C)Cc1cccc(F)c1)N1CCN(S(=O)(=O)c2ccc3c(c2)OCCCO3)CC1 (stereo unspecified) | . | 0 | 0 | 1 | -1 | -20
Cc1c(C(=O)C(=O)NCc2cccs2)c2ccccc2n1C | 2 | -5 | 43* | . | 7 | -8
CC(C)(C)C(=O)Nc1ccc(/C=C/C(=O)c2ccco2)cc1 | 9 | -3 | 0 | -16 | -42 | 6
CN(C[C@H](Cc1ccccc1)N(C[C@H](Cc1cccc2ccccc12)N(CCc1ccccc1)N=O)N=O)N=O | . | -5 | 0 | 10 | 36 | 17
Cc1ccc(C(=O)OCc2cc(=O)n3ccsc3n2)s1 | 0 | 1 | 0 | -1 | -28 | 7
C=C1C(=O)C23CCC4C(C)(C(=O)OC)CCCC4(C)C2CCC1(O)C3 (stereo unspecified) | 76* | -2 | 0 | . | -27 | -37
COc1cccc(OCc2cc(C(=O)NCc3ccc4c(c3)OCO4)no2)c1 | 3 | 1 | 0 | -9 | -20 | -33*
COc1ccc(/C=N/Nc2nccnc2Cl)c(OC)c1 | -5 | 7 | 0 | . | 1 | 16
CC1=Nc2ccccc2N=C(NC(=O)c2ccccc2)C1c1ccc(Cl)cc1 (stereo unspecified) | -3 | 6 | 0 | 2 | 69* | -28
CCS(=O)(=O)N1Cc2cc(C(=O)NCCOC)nc(-c3cccc(-c4ccncc4)c3)c2[C@H]1CCO | . | 2 | 0 | 3 | -5[16.7 µM] | -8
COc1ccc(C2C(C(C)=O)=C(O)C(=O)N2CCCn2ccnc2)cc1OC (stereo unspecified) | 5 | . | . | -4 | . | .
O=[N+]([O-])/C=C\c1ccc(N2CCOCC2)cc1 | 5 | 2 | 0 | . | 9 | -19*
Nc1nccc(-c2cccs2)n1 | -1 | 2 | 43* | . | -2 | 10
CCNC(=O)C[C@H]1CC[C@@H]2[C@H](COc3ccc(NC(=O)Cc4cccs4)cc3C(=O)N2C)O1 | 0 | -2 | 0 | -2 | -5[16.7 µM] | 2
Cc1ccc(S(=O)(=O)N(C)C[C@@H]2OCc3ccccc3-c3c(n(C)c4ccccc34)C(=O)N([C@H](C)CO)C[C@@H]2C)cc1 | 1 | 0 | 0 | . | 95* | 11
CCOC(=O)c1cn[nH]c1NC(=S)Nc1ccc(Cl)cc1 | 3 | 6 | 0 | -5 | i | -41*
SMILES | PGC1a acetyl inh | ERAP1 HTS inh | FGF22 binding | Cneo AK release | Env fusion inh | Ecoli rRNA inh
CC(C)NC(=O)Nc1ccc2c(c1)CC(=O)N([C@@H](C)CO)C[C@@H](C)[C@@H](CN(C)S(=O)(=O)c1ccc(Cl)cc1)O2 | 4 | 0 | 0 | 102* | . | -3
COc1ccc(OC)c(-c2nnc3n2N=C(c2ccc(OC)c(OC)c2)CS3)c1 | . | 2 | 0 | 2 | i | -19*
O=C(CN1C(=O)c2ccccc2C1=O)Nc1cccc(S(=O)(=O)Nc2ccccc2Cl)c1 | . | -2 | 0 | . | 9 | -26*
O=C(Nc1ccncc1)Nc1cccc(C(F)(F)F)c1 | . | -1 | 0 | -3 | -4 | -53
Cc1cc(C)cc(OCC(=O)NNC(=O)CC(C)c2ccccc2)c1 (stereo unspecified) | -5 | -4 | 0 | 1 | -15 | .
CCCCCCCCSc1nnc2[nH]c(=O)cc(N)n12 | -9 | -11 | 43* | . | 9 | -2
COc1ccc(/C=C(\C#N)C(=O)NCc2cccnc2)cc1OC | 0 | 63* | 42 | . | 2 | -27
COc1ccc(NC(=O)N(C)C[C@@H]2OCCCC[C@H](C)Oc3ccc(NC(=O)Nc4ccc5c(c4)OCO5)cc3C(=O)N([C@H](C)CO)C[C@@H]2C)cc1 | 0 | 0 | 0 | 92* | -16[16.7 µM] | -1
Nc1nc(SCc2ccc(Br)cc2)n[nH]1 | . | -1 | 0 | 0 | 14 | 1
C[C@H](CO)N1C[C@H](C)[C@@H](CN(C)Cc2ccc(O)cc2)OCc2cn(nn2)CCCC1=O | -13 | . | . | . | . | 3
Cc1ccc(NC(=S)NNc2ncc(C(F)(F)F)cc2Cl)cc1 | . | . | . | 4 | 3 | .
CC(=O)Nc1cccn(Cc2c(Cl)cccc2Cl)c1=O | . | -2 | 43* | . | 8 | 6
Cc1ccc(OC(=O)c2ccc(C)c(C)c2)cn1 | 3 | . | . | 16 | -25 | .
O=C(CSc1ccc(Cl)cc1)N1CCN(c2ncc(C(F)(F)F)cc2Cl)CC1 | 2 | . | . | -2 | 22 | .
Cc1ccc(C)c(OCCC(=O)NNC(=O)c2ccncc2)c1 | 4 | -2 | 0 | 5 | -38 | 0
O=C([C@@H]1[C@@H](CO)[C@@H]2Cn3c(cccc3=O)[C@@H]2N1Cc1cc(F)ccc1F)N1CCOCC1 | . | 3 | 0 | 0 | -26[16.7 µM] | 0
C=CCn1c(SCc2c(C)noc2C)nc2ccccc2c1=O | -74 | . | . | -3 | 62* | .
OCCN=c1cc(-c2ccccc2)oc2ccc(Cl)cc12 | 13 | . | . | -1 | . | .
CCCn1c(/C=C/c2cc[n+](C)cc2)nc2ccccc21 | 6 | 41* | 0 | -1 | -2 | 19
CCc1ccc2oc(C(=O)NCc3ccncc3)c(C)c2c1 | -8 | . | . | 0 | 62* | .
CCc1nnc(NS(=O)(=O)c2ccc(NC(=S)NC(=O)/C=C/c3ccccc3)cc2)s1 | . | -1 | 0 | . | . | -37*
CC[C@@]12C(=O)N(c3ccc(C)cc3)C(=O)N1[C@H](c1ccc(Br)cc1)[C@@H]1C(=O)N(C(C)(C)C)C(=O)[C@@H]12 | 1 | 1 | 0 | -2 | 86* | 10
